Values after ≈ are worked out from the molar mass of the structure shown.
Columns and labels:
Format in all cases: functional
[1] = system: Mycobacterium kansasii; assay: Antimycobacterial activity against Mycobacterium kansasii 6509/96 after 21 days by microdilution method; details: 6509/96, 504 h
In short: (§1)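 Clinical isolate that, unlike the standard strain, is not isoniazid-resistant. Tested by dilution micromethod in Šula semisynthetic medium, with compounds added in DMSO at final 1000 down to 0.25 µmol/L in twofold steps. Löwenstein-Jensen plate used as inoculum sterility and growth control. Incubated at 37 °C and read at 14 and 21 days. MIC is the lowest concentration inhibiting growth.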

[2] = system: Mycobacterium kansasii; assay: Antimycobacterial activity against Mycobacterium kansasii CNCTC My 235/80 after 21 days by microdilution method; details: CNCTC My 235/80, 504 h
In short: (§2)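 Strains from the Czech National Collection of Type Cultures, tested by dilution micromethod in Šula semisynthetic medium. Incubated at 37 °C and read at 14 and 21 days. MIC is the lowest concentration inhibiting growth.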

[3] = system: Mycobacterium tuberculosis; assay: Antimycobacterial activity against Mycobacterium tuberculosis CNCTC My 331/88 after 21 days by microdilution method; details: CNCTC My 331/88, 504 h; in short: as §2
[4] = system: Mycobacterium tuberculosis; assay: Antimycobacterial activity against Mycobacterium tuberculosis CNCTC My 331/88 after 14 days by microdilution method; details: CNCTC My 331/88, 336 h; in short: as §2
[5] = system: Mycobacterium kansasii; assay: Antimycobacterial activity against Mycobacterium kansasii 6509/96 after 14 days by microdilution method; details: 6509/96, 336 h; in short: as §1
[6] = system: Mycobacterium avium; assay: Antimycobacterial activity against Mycobacterium avium CNCTC My 330/88 after 21 days by microdilution method; details: CNCTC My 330/88, 504 h; in short: as §2
[7] = system: Mycobacterium avium; assay: Antimycobacterial activity against Mycobacterium avium CNCTC My 330/88 after 14 days by microdilution method; details: CNCTC My 330/88, 336 h; in short: as §2
[8] = system: Mycobacterium kansasii; assay: Antimycobacterial activity against Mycobacterium kansasii CNCTC My 235/80 after 14 days by microdilution method; details: CNCTC My 235/80, 336 h; in short: as §2

| Structure (SMILES) | MIC [1] [µM] | MIC [2] [µM] | MIC [3] [µM] | MIC [4] [µM] | MIC [5] [µM] | MIC [6] [µM] | MIC [7] [µM] | MIC [8] [µM] |
| --- | --- | --- | --- | --- | --- | --- | --- | --- |
| Cc1ccc2c(=S)n(-c3ccc(C(C)C)cc3)c(=S)oc2c1 | 2 (≈ 0.655 µg/mL) | 4 (≈ 1.31 µg/mL) | 1 (≈ 0.327 µg/mL) | 0.5 (≈ 0.164 µg/mL) | 1 (≈ 0.327 µg/mL) | 0.5 (≈ 0.164 µg/mL) | 0.5 (≈ 0.164 µg/mL) | 2 (≈ 0.655 µg/mL) |
| CCC(C)c1ccc(-n2c(=S)oc3ccc(Br)cc3c2=S)cc1 (stereo not given) | 4 (≈ 1.63 µg/mL) | 8 (≈ 3.25 µg/mL) | 2 (≈ 0.813 µg/mL) | 1 (≈ 0.406 µg/mL) | 2 (≈ 0.813 µg/mL) | 32 (≈ 13 µg/mL) | 32 (≈ 13 µg/mL) | 4 (≈ 1.63 µg/mL) |
| CCC(C)c1ccc(-n2c(=S)oc3ccc(Cl)cc3c2=S)cc1 (stereo not given) | 8 (≈ 2.9 µg/mL) | 16 (≈ 5.79 µg/mL) | 2 (≈ 0.724 µg/mL) | 1 (≈ 0.362 µg/mL) | 4 (≈ 1.45 µg/mL) | 32 (≈ 11.6 µg/mL) | 16 (≈ 5.79 µg/mL) | 8 (≈ 2.9 µg/mL) |
| CCC(C)c1ccc(-n2c(=S)oc3cc(Cl)ccc3c2=S)cc1 (stereo not given) | 2 (≈ 0.724 µg/mL) | 8 (≈ 2.9 µg/mL) | 1 (≈ 0.362 µg/mL) | 1 (≈ 0.362 µg/mL) | 1 (≈ 0.362 µg/mL) | 8 (≈ 2.9 µg/mL) | 4 (≈ 1.45 µg/mL) | 4 (≈ 1.45 µg/mL) |
| CCCCc1ccc(-n2c(=S)oc3ccc(Cl)cc3c2=S)cc1 | 8 (≈ 2.9 µg/mL) | 8 (≈ 2.9 µg/mL) | 4 (≈ 1.45 µg/mL) | 2 (≈ 0.724 µg/mL) | 8 (≈ 2.9 µg/mL) | 16 (≈ 5.79 µg/mL) | 8 (≈ 2.9 µg/mL) | 8 (≈ 2.9 µg/mL) |
| CC(C)c1ccc(-n2c(=O)oc3ccc(Br)cc3c2=O)cc1 | 8 (≈ 2.88 µg/mL) | 8 (≈ 2.88 µg/mL) | 4 (≈ 1.44 µg/mL) | 2 (≈ 0.72 µg/mL) | 4 (≈ 1.44 µg/mL) | 16 (≈ 5.76 µg/mL) | 8 (≈ 2.88 µg/mL) | 8 (≈ 2.88 µg/mL) |
| CC(C)c1ccc(-n2c(=O)oc3ccc(Cl)cc3c2=O)cc1 | 16 (≈ 5.05 µg/mL) | 16 (≈ 5.05 µg/mL) | 8 (≈ 2.53 µg/mL) | 4 (≈ 1.26 µg/mL) | 8 (≈ 2.53 µg/mL) | 32 (≈ 10.1 µg/mL) | 32 (≈ 10.1 µg/mL) | 8 (≈ 2.53 µg/mL) |
| CC(C)c1ccc(-n2c(=O)oc3cc(Cl)ccc3c2=O)cc1 | 8 (≈ 2.53 µg/mL) | 16 (≈ 5.05 µg/mL) | 4 (≈ 1.26 µg/mL) | 4 (≈ 1.26 µg/mL) | 8 (≈ 2.53 µg/mL) | 16 (≈ 5.05 µg/mL) | 8 (≈ 2.53 µg/mL) | 8 (≈ 2.53 µg/mL) |
| CC(C)(C)c1ccc(-n2c(=S)oc3cc(Cl)ccc3c2=S)cc1 | 4 (≈ 1.45 µg/mL) | 4 (≈ 1.45 µg/mL) | 0.5 (≈ 0.181 µg/mL) | 0.5 (≈ 0.181 µg/mL) | 2 (≈ 0.724 µg/mL) | 4 (≈ 1.45 µg/mL) | 2 (≈ 0.724 µg/mL) | 2 (≈ 0.724 µg/mL) |
| CC(C)(C)c1ccc(-n2c(=S)oc3ccc(F)cc3c2=S)cc1 | 8 (≈ 2.76 µg/mL) | 8 (≈ 2.76 µg/mL) | 0.5 (≈ 0.173 µg/mL) | 0.5 (≈ 0.173 µg/mL) | 4 (≈ 1.38 µg/mL) | 1 (≈ 0.345 µg/mL) | 0.5 (≈ 0.173 µg/mL) | 8 (≈ 2.76 µg/mL) |

From ChEMBL document CHEMBL1287747, “Highly active antimycobacterial derivatives of benzoxazine” (2010)
